From ChEMBL document CHEMBL2176873, “α-1-C-butyl-1,4-dideoxy-1,4-imino-l-arabinitol as a second-generation iminosugar-based oral α-glucosidase inhibitor for improving postprandial hyperglycemia” (J Med Chem, 2012) come the findings set out here.

One may read the inhibition as the change of the read-out against control, counted positive when it falls.

Assay [1] addresses T1, Glucosylceramidase (Bos taurus) (UniProt Q2KHZ8).
T1 sequence (whole entry): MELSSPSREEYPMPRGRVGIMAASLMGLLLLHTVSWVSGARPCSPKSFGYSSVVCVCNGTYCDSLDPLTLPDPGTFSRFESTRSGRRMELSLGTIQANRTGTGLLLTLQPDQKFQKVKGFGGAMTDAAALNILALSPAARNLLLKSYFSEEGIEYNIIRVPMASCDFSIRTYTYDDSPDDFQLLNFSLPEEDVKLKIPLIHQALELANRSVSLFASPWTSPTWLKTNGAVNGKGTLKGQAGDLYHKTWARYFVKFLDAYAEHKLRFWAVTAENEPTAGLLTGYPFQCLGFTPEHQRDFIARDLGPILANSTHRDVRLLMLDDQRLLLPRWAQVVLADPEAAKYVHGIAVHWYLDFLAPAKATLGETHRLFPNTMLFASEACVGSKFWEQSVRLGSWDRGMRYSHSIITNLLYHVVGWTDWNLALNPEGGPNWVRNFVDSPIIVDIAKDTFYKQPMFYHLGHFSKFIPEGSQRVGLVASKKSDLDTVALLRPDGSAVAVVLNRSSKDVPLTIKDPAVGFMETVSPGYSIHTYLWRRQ
Nature of the assay: Inhibition of bovine liver beta-glucosidase at 1000 uM.

Assay [2] deals with T2, Beta-galactosidase (Bos taurus) (UniProt Q58D55).
T2 sequence (whole entry): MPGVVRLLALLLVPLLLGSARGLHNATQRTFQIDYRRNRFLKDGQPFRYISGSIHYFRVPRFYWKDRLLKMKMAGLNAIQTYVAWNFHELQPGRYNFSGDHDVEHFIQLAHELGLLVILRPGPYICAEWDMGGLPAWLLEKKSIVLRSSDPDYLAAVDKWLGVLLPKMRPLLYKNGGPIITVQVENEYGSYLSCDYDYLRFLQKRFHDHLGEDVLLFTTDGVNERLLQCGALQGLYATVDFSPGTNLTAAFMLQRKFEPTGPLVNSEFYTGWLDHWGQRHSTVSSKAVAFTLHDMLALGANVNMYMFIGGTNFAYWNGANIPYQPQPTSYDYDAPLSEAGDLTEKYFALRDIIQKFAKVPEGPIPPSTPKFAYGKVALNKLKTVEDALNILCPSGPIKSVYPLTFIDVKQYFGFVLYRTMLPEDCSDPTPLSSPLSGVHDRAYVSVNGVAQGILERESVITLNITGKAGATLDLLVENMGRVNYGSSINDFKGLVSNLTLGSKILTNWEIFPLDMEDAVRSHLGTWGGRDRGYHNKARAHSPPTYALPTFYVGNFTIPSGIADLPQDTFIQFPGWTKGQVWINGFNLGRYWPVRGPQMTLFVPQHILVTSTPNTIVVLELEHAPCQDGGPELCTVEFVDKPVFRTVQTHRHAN
The assay is described as follows: Inhibition of bovine liver beta-galactosidase at 1000 uM.

A further assay has as its system Mus musculus. The assay is described as follows: Antihyperglycemic activity in overnight fasted ddY mouse assessed as decrease in blood glucose level at 0.5 mg/kg administered via stomach tube after 60 mins by sucrose loading test relative to control. It is filed as functional. Set-up: scale not given: the % may be the effect or the level left. The gist of the method:
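Male ddY mice received maltose or sucrose (2.5 g/kg) with inhibitor in 0.9% NaCl by stomach tube; controls got saline only. Tail-vein blood glucose was read with a portable meter at 0, 15, 30, 60 and 120 min after loading.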

Consider `CCCC[C@@H]1N[C@@H](CO)[C@H](O)[C@H]1O`, for which the inhibition in assay [1] and in assay [2] was less than 50% each time. For the same compound, the Activity with Mus musculus was determined as 69.2%.
